Test results as given in ChEMBL document CHEMBL4049449, “Discovery of a Novel Class of Survival Motor Neuron 2 Splicing Modifiers for the Treatment of Spinal Muscular Atrophy” (J Med Chem, 2017).
Calls of active or inactive are those of the source. The calls are words filed in the database; no cut-off is given here.

Assays:
[1] = species on record: Homo sapiens; test: Modulation of patient derived full length SMN2 pre mRNA splicing assessed as inclusion of exon 7
[2] = species on record: Homo sapiens; test: Modulation of patient derived full length SMN2 pre mRNA splicing assessed as restoration of functional SMN2 to protein level
[3] = system: Salmonella typhimurium; test: Genotoxicity in Salmonella typhimurium TA102 in presence of rat liver S9 fraction by Ames test; type: toxicity; settings: salmonella enterica subsp. enterica serovar typhimurium
In short: (§1)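 Ames plate incorporation: strains grown overnight at 37 °C in nutrient broth (TA102 with 0.3 μg/mL tetracycline). Compound at 20–2000 μg/plate in top agar with histidine/biotin, plus rat liver S9 mix (NADP, glucose 6-phosphate, KCl, MgCl2, pH 7.4 phosphate). Vogel–Bonner plates incubated 37 °C, 2 days; colonies counted by image analysis. Positive: dose-dependent ≥2-fold (TA1535, TA98) or ≥1.5-fold (TA97, TA100, TA102) rise over background.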

[4] = system: Salmonella typhimurium; test: Genotoxicity in Salmonella typhimurium TA97 in presence of rat liver S9 fraction by Ames test; type: toxicity; settings: salmonella enterica subsp. enterica serovar typhimurium; in short: as §1
[5] = system: Salmonella typhimurium; test: Genotoxicity in Salmonella typhimurium TA100 in presence of rat liver S9 fraction by Ames test; type: toxicity; settings: salmonella enterica subsp. enterica serovar typhimurium; in short: as §1
[6] = system: Salmonella typhimurium; test: Genotoxicity in Salmonella typhimurium TA98 in presence of rat liver S9 fraction by Ames test; type: toxicity; settings: salmonella enterica subsp. enterica serovar typhimurium; in short: as §1
[7] = system: Salmonella typhimurium; test: Genotoxicity in Salmonella typhimurium TA1535 in presence of rat liver S9 fraction by Ames test; type: toxicity; settings: salmonella enterica subsp. enterica serovar typhimurium; in short: as §1
[8] = system: Mus musculus; test: Induction of SMN protein levels in neonatal delta7 FVB mouse brain at 0.3 mg/kg, ip qd administered from postnatal day 3 to day 9 measured 1 hr post last dose by HTRF assay relative to control; type: functional
[9] = system: Mus musculus; test: Induction of SMN protein levels in C/C-Allele SMA FVB mouse brain at 1 mg/kg, po qd for 10 days measured 1 hr post last dose by HTRF assay relative to control; type: functional
In short: (§2)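 Adult C/C-allele SMA mice dosed orally once daily for 10 days at 1, 3 or 10 mg/kg. SMN protein in brain and quadriceps was expressed as % increase over vehicle-treated animals.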

[10] = system: Mus musculus; test: Induction of SMN protein levels in neonatal delta7 FVB mouse brain at 1 mg/kg, ip qd administered from postnatal day 3 to day 9 measured 1 hr post last dose by HTRF assay relative to control; type: functional
[11] = Total AUC in neonatal wild type FVB mouse plasma at 3 mg/kg, ip qd for 10 days by LC-MS/MS analysis; type: ADME, organism-based; set-up: dose 3 mg/kg, route intraperitoneal, time AUCmax
In short: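 Plasma AUC determined in a satellite group of neonatal (P10) wild-type mice dosed ip. Free AUC was calculated using the free fraction measured in serum from adult mice.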

[12] = Total AUC in wild type FVB mouse plasma at 10 mg/kg, po qd for 10 days by LC-MS/MS analysis; type: ADME, organism-based; set-up: dose 10 mg/kg, route oral, time AUCmax
[13] = system: Mus musculus; test: Induction of SMN protein levels in C/C-Allele SMA FVB mouse brain at 10 mg/kg, po qd for 10 days measured 1 hr post last dose by HTRF assay relative to control; type: functional; in short: as §2
[14] = system: Mus musculus; test: Induction of SMN protein levels in C/C-Allele SMA FVB mouse brain at 3 mg/kg, po qd for 10 days measured 1 hr post last dose by HTRF assay relative to control; type: functional; in short: as §2
[15] = system: Mus musculus; test: Induction of SMN protein levels in neonatal delta7 FVB mouse brain at 3 mg/kg, ip qd administered from postnatal day 3 to day 9 measured 1 hr post last dose by HTRF assay relative to control; type: functional

Structure (SMILES) | EC1.5 [1] | EC1.5 [2] | other results
Cc1cn2cc(NC(=O)c3ccc(N4CCNC(C)(C)C4)cc3F)ncc2n1 | 31 nM | 504 nM | 
COc1nc(N2CCNCC2)ccc1C(=O)Nc1cn2cc(C)nc2cn1 | 129 nM | 555 nM | 
Cc1cn2cc(COc3ccc(N4CCNCC4)cc3)nc2c(C)n1 | inactive | inactive | 
Cc1nc2c(F)cc(NC(=O)c3ccc(N4CCNCC4)cc3F)cc2o1 | 39 nM | 116 nM | Activity [3]: Non-Toxic; Activity [4]: Non-Toxic; Activity [5]: Non-Toxic; Activity [6]: Non-Toxic; Activity [7]: Non-Toxic
Cc1cn2cc(NC(=O)c3ccc(N4CCNC(C(C)C)C4)cc3F)ncc2n1 (stereo not given) | 106 nM | 265 nM | 
CC[C@H]1CN(c2ccc(C(=O)Nc3cn4cc(C)nc4cn3)c(F)c2)CCN1 | 12 nM | 246 nM | Activity [8]: 26%; Activity [9]: 22%; Activity [10]: 53%; AUC at 240 h [11]: 4.45 µg·h/mL; AUC at 240 h [12]: 27.1 µg·h/mL; Activity [13]: 260%; Activity [14]: 81%; Activity [15]: 100%
Cc1cn2cc(CCc3ccc(N4CCNCC4)cc3)nc2c(C)n1 | inactive | inactive | 
Cc1cn2cc(NC(=O)c3ccc(N4CCNCC4)cc3F)ncc2n1 | 37 nM | 87 nM | Activity [3]: Non-Toxic; Activity [4]: Non-Toxic; Activity [5]: Non-Toxic; Activity [6]: Non-Toxic; Activity [7]: Non-Toxic
COc1cc(N2CCNC(C)C2)ccc1C(=O)Nc1cn2cc(C)nc2cn1 (stereo not given) | 58 nM | 206 nM | 
Cc1cn2cc(NC(=O)c3ccc(N4CCN[C@H](C)C4)cc3F)ncc2n1 | 15 nM | 122 nM | 
Cc1cn2cc(NC(=O)c3cc(F)c(N4CCNC(C)C4)cc3F)ncc2n1 (stereo not given) | 85 nM | 495 nM | 
CCN1CCN(c2ccc3cc(-c4cn5cc(C)nc(C)c5n4)c(=O)oc3c2)C[C@@H]1C |  |  | Activity [3]: Toxic; Activity [4]: Toxic; Activity [5]: Toxic; Activity [6]: Toxic; Activity [7]: Toxic
CC[C@@H]1CN(c2ccc(C(=O)Nc3cn4cc(C)nc4cn3)c(F)c2)CCN1 | 29 nM | 158 nM | Activity [8]: 0%; Activity [9]: 19%; Activity [10]: 66%; AUC at 240 h [11]: 3.73 µg·h/mL; AUC at 240 h [12]: 19 µg·h/mL; Activity [13]: 217%; Activity [14]: 45%; Activity [15]: 117%
Cc1cn2cc(NC(=O)c3ccc(N4CCNC(C)C4)c(F)c3F)ncc2n1 (stereo not given) | 165 nM | 603 nM | 
Cc1cn2cc(NC(=O)c3c(F)cc(N4CCNCC4)cc3Cl)ncc2n1 | 2030 nM | 8760 nM | 
Cc1cn2cc(NC(=O)c3ccc(N4CCNCC4)cc3F)cc(F)c2n1 | 11 nM | 27 nM | Activity [3]: Toxic; Activity [4]: Toxic; Activity [5]: Toxic; Activity [6]: Toxic; Activity [7]: Toxic
Cc1cn2cc(NC(=O)c3ccc(N4CCNCC4)cc3)ncc2n1 | 1040 nM | 2250 nM | 

Now from value to compound, other results behind:

EC1.5 [1] | EC1.5 [2] | Structure (SMILES) | other results
inactive | inactive | Cc1cn2nc(NC(=O)c3ccc(N4CCNC(C)C4)cc3F)nc2c(C)n1 (stereo not given) | Activity [3]: Non-Toxic; Activity [4]: Non-Toxic; Activity [5]: Non-Toxic; Activity [6]: Non-Toxic; Activity [7]: Non-Toxic
91 nM | 176 nM | Cc1cn2cc(NC(=O)c3ccc(C4CCN(C)C4)cc3F)nc2c(C)n1 (stereo not given) | 
530 nM | inactive | Cc1cn2cc(-c3ccc4c(c3)CCN(C3CCNCC3)C4=O)nc2c(C)n1 | 
inactive | inactive | Cc1cn2cc(C(=O)Nc3ccc(N4CCN(C)CC4)cc3)nc2c(C)n1 | 
 | 775 nM | Cc1cn2cc(NC(=O)c3ccc(N4CCNCC4)cc3)nc2c(C)n1 | 
 | 1520 nM | Cc1cn2cc(NC(=O)c3ccc(N4CCN(C)CC4)cn3)nc2c(C)n1 | 
232 nM | 560 nM | Cc1cn2cc(NC(=O)c3ccc(N4CCN(C)CC4)cc3F)nc2c(C)n1 | 
29 nM | 86 nM | Cc1cn2cc(NC(=O)c3ccc(N4CCC(N5CCCC5)C4)cc3F)nc2c(C)n1 (stereo not given) | 
inactive | inactive | Cc1cn2cc(-c3ccc(NC(=O)N4CCN(C)CC4)cc3)nc2c(C)n1 | 
25 nM |  | Cc1cn2cc(-c3cc4ccc(N5CCN(C)CC5)cc4c(=O)o3)nc2c(C)n1 | Activity [3]: Toxic; Activity [4]: Toxic; Activity [5]: Toxic; Activity [6]: Toxic; Activity [7]: Toxic
4410 nM | 8420 nM | Cc1cn2cc(/C=C/c3ccc(N4CCNCC4)cc3)nc2c(C)n1 | 
inactive | inactive | Cc1cn2cc(C(=O)Nc3ccc(C4CCN(C)CC4)cc3)nc2c(C)n1 | 
40 nM | 152 nM | Cc1cn2cc(NC(=O)c3ccc(N4CCNC(C)C4)cc3F)c(C)cc2n1 (stereo not given) | Activity [3]: Non-Toxic; Activity [4]: Non-Toxic; Activity [5]: Non-Toxic; Activity [6]: Non-Toxic; Activity [7]: Non-Toxic
100 nM | 200 nM | Cc1cn2cc(NC(=O)c3ccc(N4CCN(N5CCCC5)CC4)cc3F)nc2c(C)n1 | 
inactive | inactive | Cc1cn2cc(-c3ccc(C(=O)NC4CCN(C)CC4)cc3)nc2c(C)n1 | 
820 nM | 3800 nM | Cc1cn2cc(NC(=O)c3ccc(C4CCNCC4)cc3)nc2c(C)n1 | 
inactive | inactive | Cc1cn2cc(-c3ccc(NC(=O)C4CCN(C)CC4)cc3)nc2c(C)n1 | 
inactive | inactive | Cc1cn2cc(C#Cc3ccc(N4CCN(C)CC4)cc3)nc2c(C)n1 | 
4700 nM | inactive | Cc1cn2cc(-c3ccc4c(c3)OC(=O)N(C3CCNCC3)C4)nc2c(C)n1 | 
inactive | inactive | Cc1cn2cc(N(C)C(=O)c3ccc(N4CCN(C)CC4)cc3)nc2c(C)n1 | 
